# Activity calls are given as the source filed them. The calls are words filed in the database; no cut-off is given here.
# Experiments:
# Physalis ixocarpa [1] = test: Phytotoxicity against Physalis ixocarpa assessed as inhibition of seed respiration during germination after 24 hr; type: functional, organism-based
# Method in brief: (§1)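 Oxygen uptake of germinating seeds measured polarographically with a Clark-type electrode at 25 °C in a nonilluminated cell over 5 and 10 min, at several compound concentrations. Expressed as percent of control (100%). Three experiments; RI50 from Probit analysis.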
# Lolium multiflorum [2] = test: Phytotoxicity against Lolium multiflorum (Italian ryegrass) assessed as inhibition of seed germination at 500 uM after 48 hr; type: functional
# Method in brief: (§2)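 Seeds of uniform size on Whatman No.1 filter paper in 85 mm Petri dishes, wetted with 8 or 10 mL deionized water or test solution (MeOH < 1%); controls got matching water/methanol. Sealed, incubated at 28 °C in the dark, scored at 48 h intervals; germination = 1 mm radicle extrusion. Three replicates.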
# Trifolium pratense [3] = test: Increase of shoot development during seeding stage in Trifolium pratense (red clover) at 200 uM after 120 hr; type: functional, organism-based
# Method in brief: (§3)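 Petri-dish seedling assay on filter paper wetted with test solution (MeOH < 1%), 28 °C in the dark. Coleoptile/hypocotyl and root lengths of all germinated seeds measured after 120 h, then plants dried to constant weight at 40 °C. Three replicates; 50% inhibitory concentrations by Probit analysis of percent inhibition versus concentration.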
# Physalis ixocarpa [4] = test: Increase of shoot development during seeding stage in Physalis ixocarpa up to 50 uM after 120 hr; type: functional, organism-based; method in brief: as §3
# Trifolium pratense [5] = test: Increase of root development during seeding stage in Trifolium pratense (red clover) at 50 to 300 uM after 120 hr; type: functional, organism-based; method in brief: as §3
# Lactuca sativa [6] = test: Increase of root development during seeding stage in Lactuca sativa (lettuce) at 50 to 300 uM after 120 hr; type: functional, organism-based; method in brief: as §3
# Trifolium pratense [7] = test: Phytotoxicity against Trifolium pratense (red clover) assessed as inhibition of root development during seeding stage after 120 hr; type: functional, organism-based; settings: for IC50: read-out: I50; method in brief: as §3
# Trifolium pratense [8] = test: Phytotoxicity against Trifolium pratense (red clover) assessed as inhibition of shoot development during seeding stage after 120 hr; type: functional, organism-based; settings: for IC50: read-out: I50; method in brief: as §3
# Physalis ixocarpa [9] = test: Phytotoxicity against Physalis ixocarpa assessed as inhibition of root development during seeding stage after 120 hr; type: functional, organism-based; settings: for IC50: read-out: I50; method in brief: as §3
# Physalis ixocarpa [10] = test: Phytotoxicity against Physalis ixocarpa assessed as inhibition of shoot development during seeding stage after 120 hr; type: functional, organism-based; settings: for IC50: read-out: I50; method in brief: as §3
# Lactuca sativa [11] = test: Phytotoxicity against Lactuca sativa (lettuce) assessed as inhibition of root development during seeding stage after 120 hr; type: functional, organism-based; settings: for IC50: read-out: I50; method in brief: as §3
# Lactuca sativa [12] = test: Phytotoxicity against Lactuca sativa (lettuce) assessed as inhibition of shoot development during seeding stage after 120 hr; type: functional, organism-based; settings: for IC50: read-out: I50; method in brief: as §3
# Lolium multiflorum [13] = test: Phytotoxicity against Lolium multiflorum (Italian ryegrass) assessed as inhibition of root development during seeding stage after 120 hr; type: functional, organism-based; settings: for IC50: read-out: I50; method in brief: as §3
# Lolium multiflorum [14] = test: Phytotoxicity against Lolium multiflorum (Italian ryegrass) assessed as inhibition of shoot development during seeding stage after 120 hr; type: functional, organism-based; settings: for IC50: read-out: I50; method in brief: as §3
# Trifolium pratense [15] = test: Phytotoxicity against Trifolium pratense (red clover) assessed as inhibition of seed germination after 48 hr; type: functional; method in brief: as §2
# Lolium multiflorum [16] = test: Phytotoxicity against Lolium multiflorum (Italian ryegrass) assessed as inhibition of seed respiration during germination at 300 to 500 uM after 24 hr; type: functional, organism-based; method in brief: as §1
# Lolium multiflorum [17] = test: Increase of seed respiration during germination in Lolium multiflorum (Italian ryegrass)at 30 uM; type: functional, organism-based; method in brief: as §1
# Trifolium pratense [18] = test: Phytotoxicity against Trifolium pratense (red clover) assessed as inhibition of seed respiration during germination after 24 hr; type: functional, organism-based; method in brief: as §1
# Lactuca sativa [19] = test: Phytotoxicity against Lactuca sativa (lettuce) assessed as inhibition of seed respiration during germination after 24 hr; type: functional, organism-based; method in brief: as §1
# Lolium multiflorum [20] = test: Phytotoxicity against Lolium multiflorum (Italian ryegrass) assessed as inhibition of seed respiration during germination after 24 hr; type: functional, organism-based; method in brief: as §1
# Physalis ixocarpa [21] = test: Phytotoxicity against Physalis ixocarpa assessed as inhibition of seed germination after 48 hr; type: functional; method in brief: as §2
# Lactuca sativa [22] = test: Phytotoxicity against Lactuca sativa (lettuce) assessed as inhibition of seed germination after 48 hr; type: functional; method in brief: as §2
# Lolium multiflorum [23] = test: Phytotoxicity against Lolium multiflorum (Italian ryegrass) assessed as inhibition of seed germination after 48 hr; type: functional; method in brief: as §2
# [24] = test system: Lolium multiflorum (ryegrass); test: Phytotoxicity against Lolium multiflorum (ryegrass) assessed as inhibition of seed germination at 500 uM after 48 hr
# Physalis ixocarpa [25] = test: Phytotoxicity against Physalis ixocarpa assessed as inhibition of seed respiration during germination after 72 hr; type: functional, organism-based; settings: read-out: I50; method in brief: as §1
# [26] = test system: Radical scavenging activity; test: Antioxidant activity assessed as DPPH free radical scavenging activity after 30 min by TLC autographic assay; type: functional; settings: in the assay text read “spectrophotometric assay” for “TLC autographic assay”; read-out: I50
# [27] = Antioxidant activity assessed as inhibition of bleaching of water soluble crocin measured every 5 min by spectrophotometric analysis; type: functional
# Method in brief: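 Aqueous mixture of 10 µM crocin, 1 mM t-BuOOH and 0.5 M t-BuOH with serial dilutions of test compound, placed under UV254 light; crocin bleaching (absorbance decrease) and fluorescence emission at 440 and 470 nm followed every 5 min. Three experiments, mean ± SEM.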
# Spinacia oleracea [28] = test: Inhibition of ATP synthesis in Spinacia oleracea (spinach) chloroplasts; type: functional
# Method in brief: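 Spinach thylakoids in 100 mM sorbitol, 5 mM MgCl2, 10 mM KCl, 1 mM Na+-tricine, pH 8, with 50 µM methyl viologen as Hill-reaction electron acceptor. Illuminated at 20 °C through 1% CuSO4 filter. ATP synthesis measured titrimetrically.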
# Spinacia oleracea [29] = test: Inhibition of H+ uptake in Spinacia oleracea (spinach) chloroplasts; type: functional; settings: for IC50: read-out: I50
# Method in brief: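 Spinach thylakoids (from isolated chloroplasts, in sorbitol/tricine/MgCl2/NaCl buffer, pH 7.8) in 100 mM sorbitol, 5 mM MgCl2, 10 mM KCl, 1 mM Na+-tricine, pH 8, with 50 µM methyl viologen. Illuminated at 20 °C through 1% CuSO4 filter. H+ uptake recorded as pH rise from 8.0 to 8.1 with combination microelectrode on expanded scale.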
# Phaseolus vulgaris = test: Inhibition of mitochondrial respiration in Phaseolus vulgaris root mitochondria assessed as reduction of oxygen uptake; type: functional; settings: read-out: I50
# Method in brief: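 Mitochondria from roots of 72 h dark-grown (28 °C) bean seedlings, Percoll-gradient purified, 0.3-0.5 mg protein (Bradford) per run; integrity checked with HCN. Compounds in 0.5% methanol added after a constant state 3 rate with […] was reached. O2 uptake by Clark electrode; control is mitochondria with 0.5% MeOH. Three experiments; I50 by Probit.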
# Trifolium pratense [30] = test: Phytotoxicity against Trifolium pratense (red clover) assessed as inhibition of seed respiration during germination after 72 hr; type: functional, organism-based; settings: read-out: I50; method in brief: as §1
# Lactuca sativa [31] = test: Phytotoxicity against Lactuca sativa (lettuce) assessed as inhibition of seed respiration during germination after 72 hr; type: functional, organism-based; settings: read-out: I50; method in brief: as §1
# Lolium multiflorum [32] = test: Phytotoxicity against Lolium multiflorum (Italian ryegrass) assessed as inhibition of seed respiration during germination after 72 hr; type: functional, organism-based; settings: read-out: I50; method in brief: as §1
SMILES,I50 (Physalis ixocarpa [1]),inhibition at 500 µM (Lolium multiflorum [2]),Activity (Trifolium pratense [3]),Activity (Physalis ixocarpa [4]),Activity (Trifolium pratense [5]),Activity (Lactuca sativa [6]),IC50 (Trifolium pratense [7]),IC50 (Trifolium pratense [8]),IC50 (Lactuca sativa [11]),IC50 (Lactuca sativa [12]),IC50 (Lolium multiflorum [13]),IC50 (Lolium multiflorum [14]),GI50 (Trifolium pratense [15]),Activity (Lolium multiflorum [16]),Activity (Lolium multiflorum [17]),I50 (Trifolium pratense [18]),I50 (Lactuca sativa [19]),GI50 (Physalis ixocarpa [21]),GI50 (Lactuca sativa [22]),GI50 (Lolium multiflorum [23]),other results
CC(=O)Oc1ccc(C(C)=O)cc1 [4-(ACETATE)ACETOPHENONE],inactive,30%,Active,Active,Active,Active,221 µM,234 µM,38.9 µM,39.1 µM,75.5 µM,77.3 µM,233 µM,Active,Active,inactive,inactive,inactive,41 µM,75.3 µM,I50 (Physalis ixocarpa [9]): inactive; I50 (Physalis ixocarpa [10]): inactive; I50 (Lolium multiflorum [20]): inactive; inhibition at 500 µM [24]: 30%
CC(=O)c1ccc(O[C@@H]2O[C@H](CO)[C@@H](O)[C@H](O)[C@H]2O)cc1 [PICEIN],inactive,30%,Active,Active,Active,Active,,,,,,,inactive,Active,Active,inactive,inactive,inactive,inactive,inactive,I50 (Trifolium pratense [7]): inactive; I50 (Trifolium pratense [8]): inactive; I50 (Physalis ixocarpa [9]): inactive; I50 (Physalis ixocarpa [10]): inactive; I50 (Lactuca sativa [11]): inactive; I50 (Lactuca sativa [12]): inactive; I50 (Lolium multiflorum [13]): inactive; I50 (Lolium multiflorum [14]): inactive; I50 (Lolium multiflorum [20]): inactive; inhibition at 500 µM [24]: 30%
"CC(=O)c1ccc2c(c1)CC(C1(C)CO1)O2 (stereo unspecified) [10,11-EPOXY TREMETONE]",,,,,,,16.2 µM,14.3 µM,33.8 µM,33 µM,72.6 µM,65.9 µM,22.3 µM,,,,,19.2 µM,36.1 µM,65.6 µM,IC50 (Physalis ixocarpa [25]): 57.5 µM; IC50 (Physalis ixocarpa [9]): 15.7 µM; IC50 (Physalis ixocarpa [10]): 5.8 µM; IC50 [26]: 62.6 µM; inhibition [27]: Active; inhibition (Spinacia oleracea [28]): Dose-dependent effect; inhibition (Spinacia oleracea [29]): Dose-dependent effect; IC50 (Spinacia oleracea [29]): 40.7 µM; IC50 (Phaseolus vulgaris): 109 µM; IC50 (Trifolium pratense [30]): 49.1 µM; IC50 (Lactuca sativa [31]): 58 µM; IC50 (Lolium multiflorum [32]): 67.9 µM
C=C(C)[C@H]1Cc2c(ccc(C(C)=O)c2OC(C)=O)O1 [4-ACETYL TREMETONE],inactive,30%,Active,Active,Active,Active,45 µM,45 µM,87.5 µM,89.5 µM,82.1 µM,87.5 µM,40 µM,Active,Active,inactive,inactive,55.2 µM,85.5 µM,79.9 µM,IC50 (Physalis ixocarpa [9]): 70.1 µM; IC50 (Physalis ixocarpa [10]): 65.5 µM; I50 (Lolium multiflorum [20]): inactive; inhibition at 500 µM [24]: 30%
CC(=O)c1ccc2c(c1O)C[C@H](C1(C)CO1)O2 (stereo partly specified),,,,,,,7.1 µM,7.2 µM,10.9 µM,10.5 µM,11.9 µM,11.2 µM,7.1 µM,,,,,8.7 µM,11.5 µM,10.4 µM,IC50 (Physalis ixocarpa [25]): 15.8 µM; IC50 (Physalis ixocarpa [9]): 9.9 µM; IC50 (Physalis ixocarpa [10]): 7.7 µM; IC50 [26]: 30.6 µM; inhibition [27]: Active; inhibition (Spinacia oleracea [28]): Dose-dependent effect; inhibition (Spinacia oleracea [29]): Dose-dependent effect; IC50 (Spinacia oleracea [29]): 13.8 µM; IC50 (Phaseolus vulgaris): 17.1 µM; IC50 (Trifolium pratense [30]): 10.1 µM; IC50 (Lactuca sativa [31]): 11 µM; IC50 (Lolium multiflorum [32]): 18 µM
